Reference: ChEMBL document CHEMBL1268890, “Binding of diarrheic shellfish poisoning toxins to okadaic acid binding proteins purified from the sponge Halichondria okadai” (Bioorg Med Chem, 2010)
Active and inactive are the calls of the source. The rule behind the calls is not given here.

Experiments:
BL21-DE3 = assay: Displacement of [24-3H]OA from Halichondria okadai recombinant OABP 2.1 expressed in Escherichia coli BL21 (DE3) cells
[1] = molecular target: T1, Okadaic acid binding protein 2.3 (Halichondria okadai) (UniProt B0M1D1); assay: Displacement of [24-3H]OA from Halichondria okadai recombinant OABP 2.3 expressed in Escherichia coli BL21 (DE3) cells
T1 sequence (whole entry): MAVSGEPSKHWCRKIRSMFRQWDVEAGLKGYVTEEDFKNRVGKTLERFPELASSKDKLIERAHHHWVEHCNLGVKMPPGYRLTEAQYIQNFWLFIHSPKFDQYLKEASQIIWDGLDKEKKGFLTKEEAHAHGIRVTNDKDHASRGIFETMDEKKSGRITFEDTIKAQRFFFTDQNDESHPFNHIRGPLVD

P388 [2] = assay: Blockade of mitomycin-induced cytotoxicity in mouse P388 cells after 2 days by WST-8 assay in presence of Halichondria okadai recombinant OABP 2.1; assay type: functional, cell-based
P388 [3] = assay: Blockade of okadaic acid-induced cytotoxicity in mouse P388 cells after 2 days by WST-8 assay in presence of Halichondria okadai recombinant OABP 2.1; assay type: functional, cell-based; conditions: P388, 48 h
In short: (§1)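 P388 cells kept in RPMI 1640 with FBS, penicillin and streptomycin. Cells exposed to 100 nM okadaic acid together with graded concentrations of recombinant OABP for 2 days. WST-8 then added for 4 h; relative viability read as absorbance at 450 nm; EC50 from dose-response.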

P388 [4] = assay: Blockade of okadaic acid-induced cytotoxicity in mouse P388 cells after 2 days by WST-8 assay in presence of Halichondria okadai recombinant OABP 2.3; assay type: functional, cell-based; conditions: P388, 48 h; in short: as §1

C=C1[C@@H](O)[C@@H]2O[C@]3(CC[C@H](/C=C/[C@@H](C)[C@@H]4CC(C)=C[C@@]5(O[C@H](C[C@@](C)(O)C(=O)O)CC[C@H]5O)O4)O3)CC[C@H]2O[C@@H]1[C@@H](O)C[C@H](C)[C@H]1O[C@@]2(CC[C@H]1C)OCCC[C@H]2C
Activity (BL21-DE3): Dose-dependent effect
Activity [1]: Dose-dependent effect

C=C1[C@@H](O)[C@@H]2O[C@]3(CC[C@H](/C=C/[C@@H](C)[C@@H]4CC(C)=C[C@@]5(O[C@H](C[C@@](C)(O)C(=O)O)CC[C@H]5O)O4)O3)CC[C@H]2O[C@@H]1[C@@H](O)C[C@H](C)[C@H]1O[C@@]2(CCCCO2)CC[C@H]1C [OKADAIC ACID]
Activity (P388 [2]): inactive
EC50 (P388 [3]): 92 nM
Activity (BL21-DE3): Dose-dependent effect
Activity [1]: Dose-dependent effect
EC50 (P388 [4]): 87 nM
